# OX1R antag-1: antagonists of human orexin 1 receptor. O43613. inhibition, % at 5 µM. 330,000 compounds, 0.43% hits. CHO/OX1R cells, Fluo-8 calcium fluorescence, orexin A;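 active = inhibition above its plate's threshold, mean inhibition of all tested compounds on the plate plus 3 SD, cut at about 37% in these data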;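 note: 0% = orexin A challenge wells and 100% = SB-334867-A antagonist wells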
# GalR3 antag: antagonists of human GalR3. O60755. HEK293 GalR3-CNG cAMP membrane potential fluorescence; galR3 body fused to GalR1 C-terminus. inhibition, % at 3 µM. 360,000 compounds, 0.44% hits. AID 651719;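 active = inhibition above the screen-wide average plus 3 SD, cut at about 13% in these data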;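 note: forskolin and galanin both at EC90 stimulate the cells; cAMP rise reported by CNG channel membrane potential dye signal; 0% = forskolin plus galanin with DMSO and 100% = forskolin alone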
# Target sequence (O60755 1-299 limits assumed): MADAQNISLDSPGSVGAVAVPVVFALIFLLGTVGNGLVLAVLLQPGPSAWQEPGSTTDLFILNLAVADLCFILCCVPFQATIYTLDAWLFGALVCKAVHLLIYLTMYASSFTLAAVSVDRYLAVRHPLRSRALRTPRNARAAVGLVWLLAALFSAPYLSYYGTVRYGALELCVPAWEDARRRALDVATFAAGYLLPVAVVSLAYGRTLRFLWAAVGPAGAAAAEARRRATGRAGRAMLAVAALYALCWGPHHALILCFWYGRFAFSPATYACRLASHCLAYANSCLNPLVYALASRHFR
# OX1R antag-2: blocks the human orexin 1 receptor; OX1R-expressing cells, FRET antagonist read-out; inhibition, % at 6.6 µM; 330,000 compounds, 1.8% hits; AID 485270; in the data active = inhibition mostly above about 38%, no sharp cut-off; inactive = mostly below about 40%;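 note: 0% = agonist challenge alone and 100% = reference antagonist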
# CHO parental Ca: counter-screen for OX1R antagonists: effect in parental CHO cells; parental CHO-K1, ATP-induced calcium, Fluo-8 fluorescence; 330,000 compounds, 0.63% hits; inhibition, % at 5.6 µM;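 active = inhibition above that plate's mean sample inhibition plus 3 SD, cut at about 26% in these data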;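 note: 0% = ATP-challenged DMSO wells and 100% = DMSO wells without ATP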
#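 material = parental CHO cells | also added = ATP as calcium-mobilizing challenge | dosing = single point at 5.6 µM | detection = intracellular calcium via Fluo-8 no-wash fluorescent dye | read-out = % inhibition | benchmarks = low control ATP plus DMSO, high control DMSO only | repeats = one well per compound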
# GPR7 antag: antagonists of human GPR7 (neuropeptides B/W receptor 1); P48145; GPR7-expressing cells, fluorescence antagonist assay; inhibition, % at 4.4 µM; 290,000 compounds, 1.1% hits; AID 1861; in the data active = inhibition above about 16%, passing the limit was not always enough;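 note: cells stimulated with the agonist NPW; 0% = agonist with vehicle and 100% = vehicle without agonist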
# Target sequence (P48145 whole entry, looked up): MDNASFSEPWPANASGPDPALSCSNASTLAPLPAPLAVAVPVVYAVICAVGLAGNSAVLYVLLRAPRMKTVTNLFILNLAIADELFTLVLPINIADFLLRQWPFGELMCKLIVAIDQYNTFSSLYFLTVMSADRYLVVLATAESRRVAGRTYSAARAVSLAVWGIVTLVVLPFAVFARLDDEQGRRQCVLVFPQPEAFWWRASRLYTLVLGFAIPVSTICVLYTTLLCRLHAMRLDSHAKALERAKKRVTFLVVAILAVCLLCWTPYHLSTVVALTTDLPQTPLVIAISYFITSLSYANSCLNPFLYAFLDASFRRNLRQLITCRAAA
# Starred values were filed as active, the others as inactive; . = not tested or not shown. In the library only some 3.1% were active in any assay of this set; here they are far more common.
SMILES,OX1R antag-1,GalR3 antag,OX1R antag-2,CHO parental Ca,GPR7 antag
O=C(C[C@H]1CC[C@H]2[C@@H](COC[C@H](O)CN2Cc2ccccc2)O1)NCCCN1CCOCC1,.,-4.5,.,.,.
CCCCCCCCN1C(=O)[C@@H](CC(=O)NCC2CCCCC2)C[C@@]2(C(=O)OC)C1=C[C@H](C(C)(C)C)O[C@@H]2C,.,-6.2,.,.,.
COc1ccc(-n2c(C)cc(C(=O)COC(=O)c3ccc(O)cc3O)c2C)cc1,44.9*,-6.6,18.1,33.5*,.
CCCCCCC[C@@H](C/C=C/CCC(=O)N(C)C/C(=C/Cl)C/C(=C\C(=O)N1CC(OC)=CC1=O)OC)OC,57.1*,8.9,41.8*,34.4,.
COC(=O)[C@]12C[C@H](CC(=O)NCc3cccc4ccccc34)C(=O)N(Cc3ccccc3)C1=C[C@H](C(C)C)O[C@@H]2C1CC1,.,-4.1,.,.,.
COc1ccc(-c2csc(=Nc3c(C)n(C)n(-c4ccccc4)c3=O)n2C(C)(C)C)cc1,-17.4,-5.9,10.5,-15.2,13.1
Cc1cc2c(nc1C)CCCN2S(=O)(=O)c1ccc(C(F)(F)F)cc1,.,-6.0,.,.,.
COC(=O)c1ccccc1-c1c2ccc(=N)cc-2oc2cc(N)ccc12,112.1*,-6.2,30.1*,101.6*,.
CCOC(=O)c1nn(-c2cccc(OC)c2)c(-c2ccccc2)c1C(=O)c1ccccc1,1.5,-2.6,55.5*,-15.2,0.2
O=[N+]([O-])c1ccc(N2CCN(CCO)CC2)c2ncccc12,-1.0,5.1,39.7,1.3,1.6
O=C(Nc1ccccc1)/C(=C/c1ccccc1)NC(=O)c1ccco1,-15.6,-6.3,21.4,-16.1,2.7
CCOC(=O)C1=CCN(S(=O)(=O)c2ccc(Cl)cc2)C1c1cccc(F)c1 (centres undefined),.,-7.7,.,.,.
CCn1cc(/C=N/N=C2\CCC3C4CCc5cc(O)ccc5C4CC[C@]23C)c(C)n1 (some centres undefined),29.7,0.2,52.6,38.1*,-2.0
CC(=O)NC(=S)c1c(N)n(Cc2ccccc2)c(=O)n(C)c1=O,-38.6,.,4.2,-7.5,20.6*
Cc1ccc(NC(=O)c2cnc(N3CCN(c4ccccn4)CC3)c3ccccc23)c(Br)c1,-2.5,-4.0,19.4,-5.2,25.6*
COc1cc(/C=C(\C#N)c2nc3ccccc3s2)ccc1OCC(=O)Nc1ccccc1,43.5,.,12.2,45.7*,-6.4
O=c1oc2ccccc2c(O)c1/C=C1\C=Nc2ccccc21,-19.0,-2.2,73.5*,7.6,-8.1
COc1ccc(C2=NN(C(=O)CSc3nc4ccccc4s3)C(c3ccc(OC)cc3)C2)cc1 (centres undefined),-33.6,-2.1,9.7,-13.9,0.0
O=C(NCc1ccncc1)C1Cc2c(-c3ccccc3Oc3ccccc3)ccnc2O1 (centres undefined),.,-7.2,.,.,.
COc1ccccc1NS(=O)(=O)c1cccc(NC(=O)Nc2cccc(Cl)c2)c1,28.5,-3.3,46.5,30.5*,4.8
Cc1cc(C)cc(NS(=O)(=O)c2ccc3[nH]cc(C(=O)N4CCc5ccccc54)c(=O)c3c2)c1,19.4,-2.8,63.9,-6.3,9.8
O=C(/C=C/c1ccc(N2CCC(c3ccccc3)=N2)cc1)c1ccccc1,79.5*,-8.8,7.5,73.1*,-17.0
OC(CNCC(c1ccc(Cl)cc1Cl)c1c[nH]c2ccccc12)c1ccccc1 (centres undefined),17.1,-9.2,3.0,32.6*,19.0
O[C@@H]1CN(Cc2cccs2)[C@@H](c2ccccc2)C[C@H]1n1cc(C2CC2)nn1,.,-5.1,.,.,.
O=C(Nc1ccccc1C(=O)Nc1nnc(C(F)(F)F)s1)c1ccccc1Cl,37.4*,-8.6,79.7*,53.5*,2.9
SMILES,OX1R antag-1,GalR3 antag,OX1R antag-2,CHO parental Ca,GPR7 antag
CC(C)(C)OC(=O)N1C[C@H](O)C[C@H]1C(=O)OCC(=O)c1ccc([N+](=O)[O-])cc1,-4.5,-9.1,36.6*,-3.5,-9.8
COc1ccccc1OCC(=O)NNC(=O)Nc1ccc(Cl)cc1,-41.5,-4.3,16.3,-4.7,11.5
Cc1noc(C)c1S(=O)(=O)Nc1ccc2c(c1)C(=O)N([C@H](C)CO)C[C@H](C)[C@@H](CN(C)C(=O)CCCN(C)C)OCCCC[C@@H](C)O2,.,-6.8,.,.,.
CC(CCN1C(Nc2ccccc2)=NC[C@@H]1C)c1ccccc1 (some centres undefined),-9.8,-3.9,38.0,-12.3,2.4
CCCCCCC(=O)N=Nc1c(O)[nH]c2ccc([N+](=O)[O-])cc12,-14.4,0.1,38.9,-12.2,-13.3
Cc1[nH]c(=O)[nH]c(=O)c1CCSSCCc1c(C)[nH]c(=O)[nH]c1=O,.,-2.8,.,.,.
O=C(CCNS(=O)(=O)c1cccs1)NC1CCN(Cc2ccccc2)CC1,-16.2,2.0,0.5,-7.8,-6.6
CN(CC(=O)Nc1ccccc1Cl)C1CCS(=O)(=O)C1 (centres undefined),-23.1,1.5,4.2,-0.4,.
Cc1nc2cc[nH]n2c(=O)c1CCc1ccccc1,.,-8.9,.,.,.
Cc1ccc2nc(C3CCCCC3)c(Cc3ccccc3)n2c1,.,-9.6,.,.,.
COC(=O)C1=C(C)N(Cc2cccc(C(F)(F)F)c2)C(=NCC2CC2)NC1c1ccc(F)cc1 (centres undefined),.,-7.8,.,.,.
Cc1ccc(C)c(S(=O)(=O)NCc2ccncc2)c1,1.7,2.2,5.8,1.1,2.5
Fc1ccc2[nH]c3c(NCc4ccccc4)ncnc3c2c1,2.6,-11.2,59.1*,70.0*,28.3
CCCCOc1ccc(C(=O)Nc2ccc(CN3CCOCC3)cc2)cc1,.,-8.1,.,.,-17.8
O=[N+]([O-])c1cnc(Sc2ccncn2)s1,17.9,1.7,72.1*,23.8,4.2
CCCCCc1c(C)nc(Nc2ccc(F)cc2)[nH]c1=O,-10.3,-3.6,13.7,6.3,10.8
O=C(CNC(=O)Cc1ccccc1)N=Nc1c(O)[nH]c2ccccc12,-16.7,-4.6,44.8*,-0.4,-4.4
O=C(COC(=O)COc1ccccc1)Nc1ncc([N+](=O)[O-])s1,-20.2,5.2,43.0*,2.0,.
COC(=O)C1=C(C)N(Cc2ccccc2)C(=NCCc2c[nH]c3ccccc23)N[C@H]1c1cccc(C(F)(F)F)c1,67.4*,.,3.7,37.7,.
O=C(N/N=C/c1cc2c(c([N+](=O)[O-])c1)OCO2)c1ccncc1,-7.5,-8.0,54.0*,-9.8,-11.5
CC(=O)[C@]1(O)Cc2c(O)c3c(c(O)c2[C@@H](O[C@H]2C[C@H](N)[C@H](O)[C@H](C)O2)C1)C(=O)c1ccccc1C3=O,42.2*,.,53.5,36.7*,.
O=C1N(Cc2ccccc2)CC2(Br)COCOC12O (centres undefined),.,-4.9,.,.,.
COc1ccccc1C(=O)C1Nc2ccccc2-c2nnc(SC)nc2O1 (centres undefined),-16.0,-3.6,50.2*,-12.3,-0.5
COCCN(C(=O)COC(=O)c1ccccc1NCc1ccco1)c1c(N)n(Cc2ccccc2)c(=O)[nH]c1=O,-8.4,-0.2,41.5*,-20.9,.
COc1ccc(/C=C(/C(=O)c2cccs2)N2C=CC=CC2=C(C#N)C#N)cc1,.,0.1,.,.,-0.7
COc1ccc(CNC(=O)N(C)C[C@@H]2OCc3ccccc3-c3c(n(C)c4ccccc34)C(=O)N([C@@H](C)CO)C[C@@H]2C)cc1,.,0.1,.,.,.
Cc1cccn2c(=O)c3cc(C(=O)NCC4CCCO4)c(=N)n(CCN4CCOCC4)c3nc12 (centres undefined),-5.0,-3.0,162.1*,-18.2,-8.6
CCN1CCN(c2ccc(Nc3ccnc4ccccc34)cc2)CC1,-16.0,-5.6,29.9*,-6.8,.
